Test results published in article PMC4716540 (British Journal of Cancer, 2015).
Where “and” joins values, the source holds several entries; their conditions need not be identical. Equal entries are not always repeated.

What was measured:
[1] = test system: Hsp70 in peripheral blood mononuclear cells (PBMCs); assay: Hsp70 levels in PBMCs by western blot as biomarker for Hsp90 inhibition; assay type: in vivo, human
In short: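 Patients with relapsed/refractory B-cell malignancies received the test compound by 1-h IV infusion on days 1–5 of a 14-day cycle (cohorts 14–176 mg m⁻², 3+3 design). Hsp70 was measured by western blot at an independent central laboratory, as change from baseline, and summarised descriptively by dose level.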

[2] = test system: relapsed/refractory MM and NHL; assay: Tumour response by standard criteria for MM and NHL; assay type: in vivo, human; details: for Duration of sustained SD: one patient
In short: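 Best tumour response was assessed over all cycles of single-agent treatment. The agent was given by 1-h IV infusion on days 1–5 of each 14-day cycle, at 14–176 mg m⁻². Treatment continued for up to 12 months or until progression, unacceptable toxicity or withdrawal. Intrapatient escalation was allowed after at least two cycles. Chemotherapy, radiotherapy and corticosteroids were excluded. Responses were summarised descriptively by dose level.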

Hsp90 = details: ref Nakashima et al, 2010; Ishii et al, 2012; cited from earlier work
[3] = test system: in vitro and in vivo models, including primary MM patient samples; details: ref Nakashima et al, 2010, Ishii et al, 2012; cited from earlier work
primary myeloma cells = details: in the presence of bone marrow stromal cells; ref Juliger et al, 2008; cited from earlier work
[4] = 25 evaluable patients, all doses

CCc1c(O)cc(O)c(C(=O)c2ccc(OCCN3CCOCC3)c(OC)c2)c1CC(=O)N(CCOC)CCOC [KW-2478]
Hsp70 induction above baseline in PBMCs ([1]; doses ⩾71 mg m^–2, 8 h after dosing on days 1 and 5): ≥ 25%
Doses at which Hsp70 levels in PBMCs increased (target inhibition inferred) ([1]; western blot): ≥ 71 mg m^–2
Progressive disease, MM patients ([2]; 21 evaluable MM patients): 4.8%
Stable disease (SD), MM patients ([2]; 21 evaluable MM patients): 95.2%
Evaluable patients with stable disease (disease stabilisation rate) [2, 4]: 96%
Overall disease control rate [2, 4]: 96.0%
Patients with SD lasting ⩾3 months ([2]; all doses): Eight
Patients with SD lasting ⩾6 months (free of disease progression) ([2]; all doses): five
Complete or partial responses ([2]; best tumour response over all cycles): No patients achieved complete or partial responses
Stable disease (SD), NHL patients ([2]; four evaluable NHL patients): 100%
Duration of response ([2]; individual patient, MM, 99 mg m^–2): 3.1 months
Duration of response ([2]; individual patient, NHL, 99 mg m^–2): 1.5 months
Duration of response ([2]; individual patient, NHL, 176 mg m^–2): 1.3 months
Duration of response ([2]; individual patients, MM, 14 mg m^–2): 1 months and 1.4 months
Duration of response ([2]; individual patients, MM, 28 mg m^–2): 11.3 months and 0.8 months and 1.8 months
Duration of response ([2]; individual patients, MM, 47 mg m^–2): 1.3 months and 1 months
Duration of response ([2]; individual patients, MM, 71 mg m^–2): 1.1 months and 5.1 months
Duration of response ([2]; individual patients, MM, 132 mg m^–2): 1.4 months and 8.8 months and 12.9 months
Duration of response ([2]; individual patients, MM, 176 mg m^–2): 3.5 months and 1.3 months and 11.9 months and 2 months
Duration of response ([2]; individual patients, NHL, 132 mg m^–2): 1.4 months and 8.2 months
Duration of sustained SD ([2]; 132 mg m^–2 cohort): 12.9 months
Duration of sustained SD ([2]; 176 mg m^–2 cohort): 11.9 months
Binding affinity to Hsp90 (Hsp90): high binding affinity
Antitumour activity [3]: potent antitumour activity
Activity against primary myeloma cells (primary myeloma cells): retained
